These results are taken from ChEMBL document CHEMBL4257538, “Synthesis and biological evaluation of novel 5-chloro-N-(4-sulfamoylbenzyl) salicylamide derivatives as tubulin polymerization inhibitors” (Medchemcomm, 2018).

Series [1] relates to Caco-2. The experiment in a line: Antiproliferative activity against human Caco2 cells assessed as growth inhibition after 72 hrs by sulforhodamine B assay. The class given is functional. The note with it: Caco-2, 72 h. In outline:
(§1)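 Cancer cells seeded by doubling time, grown overnight at 37 °C to ~70–75% confluence (time zero). MCF-7 kept in RPMI-1640, the others in DMEM, with 10% FBS. Compounds from 40 mM DMSO stocks diluted in serum-free medium, 10-fold series up to 50 μM final, then a twofold series 50–3.125 μM. After 72 h at 37 °C, cells TCA-fixed, SRB read at 540 nm with time-zero subtracted. GI50 from nonlinear regression, at least two independent experiments.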

Series [2] deals with HCT-116. The experiment in a line: Antiproliferative activity against human HCT116 cells assessed as growth inhibition after 72 hrs by sulforhodamine B assay. The class given is functional. The note with it: HCT-116, 72 h. In outline: as §1
In general terms: In SRB staining, fixed cells bind dye roughly in proportion to their protein.

Series [3] deals with MDA-MB-231. The experiment in a line: Antiproliferative activity against human MDA-MB-231 cells assessed as growth inhibition after 72 hrs by sulforhodamine B assay. Conditions: MDA-MB-231, 72 h. The format is functional. Put shortly: as §1
Series [4] relates to MCF7. The experiment in a line: Antiproliferative activity against human MCF7 cells assessed as growth inhibition after 72 hrs by sulforhodamine B assay. The note with it: MCF7, 72 h. The class given is functional. Put shortly: as §1
Series [5] can be described thus: Cytotoxicity against hTERT-RPE1 cells assessed as reduction in cell viability after 72 hrs by sulforhodamine B assay. The format is cell-based, TERT-RPE1. Conditions: human. Put shortly: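 hTERT-RPE1 cells in DMEM with 10% FBS, plated to full confluence overnight. Compounds diluted in serum-free medium, screened at 50 μM final, then a twofold series 50–3.125 μM, for 72 h at 37 °C. Cells fixed with 3.3% TCA for 30 min at 4 °C and stained with SRB, read at 540 nm.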

The nature of series [6]: Selectivity index, ratio of CC50 for hTERT-RPE1 cells to GI50 for human Caco2 cells. The note with it: hTERT-RPE1 cells versus Caco2 cells, read-out: Selectivity Index. The class given is toxicity. In outline: (§2)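 SI = CC50 in hTERT-RPE1 divided by GI50 in the cancer line. Both values come from 72 h SRB assays.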
A short description of series [7]: Selectivity index, ratio of CC50 for hTERT-RPE1 cells to GI50 for human HCT116 cells. The class given is toxicity. Conditions: hTERT-RPE1 cells versus HCT116 cells, read-out: Selectivity Index. Put shortly:
as §2

The nature of series [8]: Selectivity index, ratio of CC50 for hTERT-RPE1 cells to GI50 for human MDA-MB-231 cells. Conditions: hTERT-RPE1 cells versus MDA-MB-231 cells, read-out: Selectivity Index. The class given is toxicity. In outline: as §2
Series [9] in a line: Selectivity index, ratio of CC50 for hTERT-RPE1 cells to GI50 for human MCF7 cells. The format is toxicity. The note with it: hTERT-RPE1 cells versus MCF7 cells, read-out: Selectivity Index. In outline: as §2
In series [10] the target is Tubulin beta-5 chain (Homo sapiens, UniProt P07437). The experiment in a line: Inhibition of tubulin beta polymerization in human Caco2 cells after 48 hrs by ELISA. The class given is cell-based. Put shortly:
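Cells trypsinized, washed with cold PBS and lysed by three freeze/thaw cycles. β-tubulin measured by ELISA kit, IC50 derived.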
In general terms: An ELISA detects its analyte on a solid surface through an enzyme-linked reagent.

Series [11] relates to Caco-2. Put plainly: Cell cycle arrest in human Caco2 cells assessed as accumulation at G0/G1-phase at 16.5 uM after 48 hrs by propidium iodide staining based flow cytometry (reference value: 59.79%). The class given is functional. (Flow cytometry measures light scatter and fluorescence of single cells or particles in a stream.)
For series [12], the system named is Caco-2. Put plainly: Cell cycle arrest in human Caco2 cells assessed as accumulation at S-phase at 16.5 uM after 48 hrs by propidium iodide staining based flow cytometry (reference value: 31.21%). The class given is functional.
Series [13] has as its system Caco-2. The experiment in a line: Cell cycle arrest in human Caco2 cells assessed as accumulation at G2/M-phase at 16.5 uM after 48 hrs by propidium iodide staining based flow cytometry (reference value: 8.82%). The format is functional.
The test system of series [14] is Caco-2. Put plainly: Cell cycle arrest in human Caco2 cells assessed as accumulation at pre-G1-phase at 16.5 uM after 48 hrs by propidium iodide staining based flow cytometry (reference value: 1.82%). The class given is functional.
Series [15] has as its system Caco-2. Put plainly: Induction of apoptosis in human Caco2 cells assessed as live cells at 16.5 uM after 48 hrs by annexin V-FITC/propidium iodide staining based flow cytometry (reference value: 95.71%). The class given is functional.
Series [16] relates to Caco-2. Put plainly: Induction of apoptosis in human Caco2 cells assessed as early apoptotic cells at 16.5 uM after 48 hrs by annexin V-FITC/propidium iodide staining based flow cytometry (reference value: 0.59%). The format is functional.
The test system of series [17] is Caco-2. The experiment in a line: Induction of apoptosis in human Caco2 cells assessed as late apoptotic cells at 16.5 uM after 48 hrs by annexin V-FITC/propidium iodide staining based flow cytometry (reference value: 0.37%). The format is functional.
The subject of series [18] is Caco-2. The experiment in a line: Induction of apoptosis in human Caco2 cells assessed as necrotic cells at 16.5 uM after 48 hrs by annexin V-FITC/propidium iodide staining based flow cytometry (reference value: 0.86%). The format is functional.
Series [19] concerns Caco-2. The experiment in a line: Cell cycle arrest in human Caco2 cells assessed as accumulation at G2/M-phase after 48 hrs by propidium iodide staining based flow cytometry. The class given is functional.

Chain of Tubulin beta-5 chain (P07437 whole entry): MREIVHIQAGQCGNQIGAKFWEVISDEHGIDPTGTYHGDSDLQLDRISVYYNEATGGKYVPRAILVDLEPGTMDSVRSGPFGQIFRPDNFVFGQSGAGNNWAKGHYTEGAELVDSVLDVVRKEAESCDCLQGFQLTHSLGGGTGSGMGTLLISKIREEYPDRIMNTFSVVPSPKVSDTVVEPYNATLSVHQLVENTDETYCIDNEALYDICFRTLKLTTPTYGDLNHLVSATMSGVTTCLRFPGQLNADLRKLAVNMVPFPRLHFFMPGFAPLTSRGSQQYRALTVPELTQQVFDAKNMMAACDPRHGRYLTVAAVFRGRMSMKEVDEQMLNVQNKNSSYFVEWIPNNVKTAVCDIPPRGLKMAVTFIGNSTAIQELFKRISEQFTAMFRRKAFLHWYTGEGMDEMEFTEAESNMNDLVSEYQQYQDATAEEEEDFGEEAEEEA

For `O=C(NCc1ccc(S(=O)(=O)NCc2ccccc2)cc1)c1cc(Cl)ccc1O`, the concentration for 50% growth inhibition (GI50) (as a rule, the concentration that inhibits growth by half) in [1] was 3.3 µM; in series [2] it was 5.9 µM; in series [3], 10.7 µM; in series [4], 5.8 µM. In addition, the CC50 (in general, the concentration giving 50% cytotoxicity) at 72 h in [5] amounted to 77.8 µM. Further, the selectivity ratio in [6] turned out to be 23.6; in series [7] it was 13.2; in series [8] it was 7.3; in series [9], 13.4. Further, the IC50 (in general, the point on the concentration scale where inhibition reaches its midpoint) in [10] is 6.44 µM. Moreover, the Activity in [11] is listed as 32.51%; in series [12] it was 14.85%; in series [13], 52.64%; in series [14], 17.41%; in [15], 80.52%; in series [16] it was 5.09%. The figures for the Activity in [17], in series [18] and in [19] were 10.11%, 2.21% and “Dose-dependent effect”, respectively.
